Changes are numbered by the printed parent chain. Numbers in names are those of the source.
B1: M264D: α-TTP mutant; surface methionine replaced with aspartate in a region predicted distant from the membrane plane (protein, UniProt P49638 1-278, looked up, variant M264D)
Alpha-tocopherol transfer …: MAEARSQPSAGPQLNALPDHSPLLQPGLAALRRRAREAGVPLAPLPLTDSFLLRFLRARDFDLDLAWRLLKNYYKWRAECPEISADLHPRSIIGLLKAGYHGVLRSRDPTGSKVLIYRIAHWDPKVFTAYDVFRVSLITSELIVQEVETQRNGIKAIFDLEGWQFSHAFQITPSVAKKIAAVLTDSFPLKVRGIHLINEPVIFHAVFSMIKPFLTEKIKERIHMHGNNYKQSLLQHFPDILPLEYGGEEFSMEDICQEWTNFIDKSEDYLSSISESIQ
B2: F165D: α-TTP mutant, Phe165 to Asp (helix A8) (protein, UniProt P49638 1-278, looked up, variant F165D)
Alpha-tocopherol transfer …: B1 Alpha-tocopherol transfer … with F165D, D264M
B3: I202D: α-TTP mutant, Ile202 to Asp (helix A10) (protein, UniProt P49638 1-278, looked up, variant I202D)
Alpha-tocopherol transfer …: B1 Alpha-tocopherol transfer … with I202D, D264M
B4: M209D: α-TTP mutant, Met209 to Asp (helix A10) (protein, UniProt P49638 1-278, looked up, variant M209D)
Alpha-tocopherol transfer …: B1 Alpha-tocopherol transfer … with M209D, D264M
B5: F165A: α-TTP mutant, Phe165 to Ala (protein, UniProt P49638 1-278, looked up, variant F165A)
Alpha-tocopherol transfer …: B1 Alpha-tocopherol transfer … with F165A, D264M
B6: M209A: α-TTP mutant, Met209 to Ala (protein, UniProt P49638 1-278, looked up, variant M209A)
Alpha-tocopherol transfer …: B1 Alpha-tocopherol transfer … with M209A, D264M
B7: R192H: naturally-occurring α-TTP mutant associated with heritable mild vitamin E deficiency in humans (protein, UniProt P49638 1-278, looked up, variant R192H)
Alpha-tocopherol transfer …: B1 Alpha-tocopherol transfer … with R192H, D264M
B8: K211A: α-TTP mutant, surface Lys211 (helix A10) to Ala (protein, UniProt P49638 1-278, looked up, variant K211A)
Alpha-tocopherol transfer …: B1 Alpha-tocopherol transfer … with K211A, D264M
B9: I202D/M209D: α-TTP double mutant (protein, UniProt P49638 1-278, looked up, variant I202D M209D)
Alpha-tocopherol transfer …: B1 Alpha-tocopherol transfer … with I202D, M209D, D264M
B10: F165D/M209D: α-TTP double mutant (protein, UniProt P49638 1-278, looked up, variant F165D M209D)
Alpha-tocopherol transfer …: B1 Alpha-tocopherol transfer … with F165D, M209D, D264M
B11: V206A: α-TTP mutant, Val206 to Ala (protein, UniProt P49638 1-278, looked up, variant V206A)
Alpha-tocopherol transfer …: B1 Alpha-tocopherol transfer … with V206A, D264M

Experiments:
[1] = FRET assay of NBD-Toc transfer from α-TTP variants to LUVs; type: biochemical; conditions: for Rate of NBD-Toc transfer to LUV, Rate: PC vesicles, 0.225 μM NBD-Toc, 2 μM α-TTP, 100 μM vesicles, room temperature; for Rate of NBD-Toc transfer to LUV, Rate^mut/Rate^wt: relative to wild type
How it was run: (§1)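 Each protein (4 μM) was preloaded with 0.45 μM NBD-Toc for 15 min in SET buffer (pH 7.4). It was then stopped-flow mixed at room temperature with 200 μM acceptor vesicles of 97% liver PC and 3% TRITC-PE (finals 0.225 μM, 2 μM, 100 μM). Vesicles were sonicated SUVs (~60 nm) or extruded LUVs (150 nm). NBD quench was normalised to initial fluorescence and fitted single-exponentially.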

[2] = FRET assay of NBD-Toc transfer from α-TTP variants to SUVs; type: biochemical; conditions: for Rate of NBD-Toc transfer to SUV, Rate: PC vesicles, 0.225 μM NBD-Toc, 2 μM α-TTP, 100 μM vesicles, room temperature; for Rate of NBD-Toc transfer to SUV, Rate^mut/Rate^wt: relative to wild type; for Reduction of rate of transfer to SUVs: reduction relative to wild type
How it was run: as §1

[3] = Dual polarization interferometry of protein adsorption to immobilized bilayer; type: binding; conditions: for Ads^mut/Ads^wt (0.50 μM injection): 0.50 μM protein injection; for Ads^mut/Ads^wt (1.0 μM injection): 1.0 μM protein injection; for Fold change in affinity: relative to wild type; for Adsorption/binding to immobilized bilayers by DPI, % of wild type: injection concentration not stated
How it was run: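 Recombinant α-TTP (E. coli BL21(DE3), glutathione affinity, thrombin-cleaved) was dialysed 1 h at 4 °C into pH 7.4 phosphate/137 mM NaCl buffer. It was injected at 25 μl/min for 8 min over a 90:10 DOPC:DOPS bilayer on a silicon oxynitride chip at 20 °C. Adsorbed mass was measured at 0.5 and 1.0 μM in quadruplicate, two channels each. Kd came from fitting Bmax against concentration.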

Filtration = type: binding; conditions: compared with wild type
How it was run: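 Recombinant α-TTP (31.5 μg) was incubated with increasing concentrations of sonicated SUVs or extruded 150 nm LUVs in SET buffer for 30 min at room temperature. Mixtures were spun through 100 kDa-cutoff filters at 10,000g for 20 min to separate vesicle-bound from free protein. Protein was resolved on gels, stained with colloidal Coomassie and quantified by band densitometry.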

Molecule	Reduction of transfer rate with LUVs versus SUVs ([1]; LUVs compared with SUVs)	Rate of NBD-Toc transfer to LUV, Rate [1]	Rate of NBD-Toc transfer to LUV, Rate^mut/Rate^wt [1]	Rate of NBD-Toc transfer to SUV, Rate [2]	Rate of NBD-Toc transfer to SUV, Rate^mut/Rate^wt [2]	Ads^mut/Ads^wt (0.50 μM injection) [3]	Ads^mut/Ads^wt (1.0 μM injection) [3]	Fold change in affinity [3]	Reduction of rate of ligand deposition in LUVs ([1]; reduction relative to wild type)	Reduction of rate of transfer to SUVs [2]	Vesicle binding to SUVs (in words) (Filtration)	Adsorption/binding to immobilized bilayers by DPI, % of wild type [3]	Effect on rate of NBD-Toc transfer to SUVs (in words) ([2]; compared with wild type or single mutants)	Binding to immobilized bilayers, % of WT ([3]; printed "for LUVs")	Binding to immobilized bilayers, % of WT ([3]; printed "for SUVs")
WT: human α-tocopherol transfer protein, wild type, expressed in E. coli as GST fusion and cleaved	8 fold	0.016 ± 0.002 s⁻¹	100%	0.127 ± 0.012 s⁻¹	100%	1	1	0	–	–	–	–	–	–	–
B1	–	0.008 ± 0.001 s⁻¹	50%	0.116 ± 0.013 s⁻¹	91%	0.66	0.81	–	50%	9%	–	–	–	–	–
B2	–	0.009 ± 0.005 s⁻¹	56%	0.013 ± 0.001 s⁻¹	10%	0.11	0.19	12.2	–	90%	diminished vesicle binding	11%	–	–	–
B3	–	0.005 ± 0.002 s⁻¹	31%	0.028 ± 0.002 s⁻¹	22%	0.29	0.27	5	–	78%	–	–	–	–	–
B4	–	0.013 ± 0.001 s⁻¹	81%	0.047 ± 0.004 s⁻¹	37%	0.39	0.42	1.2	–	63%	–	–	–	–	–
B5	–	0.005 ± 0.002 s⁻¹	34%	0.037 ± 0.002 s⁻¹	29%	0.37	0.45	5.1	–	71%	diminished vesicle binding	–	–	–	–
B6	–	0.025 ± 0.005 s⁻¹	156%	0.140 ± 0.012 s⁻¹	110%	1.01	1.12	–	–	–	–	–	essentially no effect	–	–
B7	–	0.012 ± 0.003 s⁻¹	75%	0.106 ± 0.008 s⁻¹	83%	1.58	1.50	–	–	–	–	~ 150%	–	150%	158%
B8	–	0.011 ± 0.001 s⁻¹	69%	0.105 ± 0.008 s⁻¹	83%	1.23	0.95	–	–	–	–	123%	–	–	–
B9	–	0.008 ± 0.003 s⁻¹	50%	–	11%	0.13	0.07	10.9	–	–	–	–	–	–	–
B10	–	0.010 ± 0.001 s⁻¹	62%	0.034 ± 0.003 s⁻¹	27%	0.01	0.18	–	–	–	–	–	–	–	–
B11	–	0.016 ± 0.002 s⁻¹	100%	0.154 ± 0.012 s⁻¹	121%	0.93	1.14	–	–	–	–	–	–	–	–

Source: paper PMC3038628 (Journal of molecular biology, 2010)
